The results in this text go back to ChEMBL document CHEMBL1130405, “Cross-linking and sequence specific alkylation of DNA by aziridinyl quinones. 2. Structure requirements for sequence selectivity” (J Med Chem, 1997).

What is called IC50 is the concentration needed to halve the response being measured. Low values mean inhibition by little substance, high ones a need for much substance.

The subject of this assay is K562. As to the kind of experiment: In vitro cytotoxicity tested against human chronic leukemia K562 cells. The class given is functional, cell-based. A digest of the protocol:
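Human K562 chronic myeloid leukaemia cells, kept in log-phase suspension in RPMI 1640 with 10% horse serum at 37 °C, 5% CO2. Seeded at 600 cells/well and given continuous drug exposure for 5 days. Growth was read by MTT absorbance at 540 and 640 nm. Inhibition of growth was plotted against concentration, in triplicate at each concentration.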
With `O=C1C=C(N2CC2)C(=O)C(Br)=C1N1CC1`, the midpoint of inhibition, the IC50, lay at 7.3 nM.

Turning to `CC1=C(N2CC2)C(=O)C(Cl)=C(N2CC2)C1=O`, the IC50 came to 76 nM.

Compound `CC1=CC(=O)C(N2CC2)=C(C)C1=O` had an IC50 of 476 nM.

As to `O=C1C=C(N2CC2)C(=O)C(I)=C1N1CC1`, the IC50 amounted to 12.6 nM.

In turn, `CC1=C(C)C(=O)C(N2CC2)=CC1=O` gave an IC50 of 239 nM.

The compound `Cc1ccc(C2=C(N3CC3)C(=O)C=C(N3CC3)C2=O)cc1` gave an IC50 of 4.8 nM.

As to `O=C1C(Cl)=C(N2CC2)C(=O)C(Cl)=C1N1CC1`, the IC50 turned out to be 46 nM.

For the compound `O=C1C=C(N2CC2)C(=O)C(c2ccc(Oc3ccccc3)cc2)=C1N1CC1`, half-maximal inhibition (IC50) required 170 nM.

The compound `O=C1C(Br)=C(N2CC2)C(=O)C(Br)=C1N1CC1` yielded an IC50 of 42 nM.

In the case of `O=C1C(N2CC2)=C(N2CC2)C(=O)C(N2CC2)=C1N1CC1`, half-maximal inhibition (IC50) required 5.8 nM.

`O=C1C=C(N2CC2)C(=O)C(c2ccccc2)=C1N1CC1` gave an IC50 of 3.1 nM.

`O=C1C(F)=C(N2CC2)C(=O)C(F)=C1N1CC1` came in with an IC50 of 10 nM.

Regarding `CC1=CC(=O)C(N2CC2)=CC1=O`, it took 216 nM to reach half-maximal inhibition (IC50).

Compound `O=C1C(I)=C(N2CC2)C(=O)C(I)=C1N1CC1` yielded an IC50 of 50 nM.

Compound `CC1=C(N2CC2)C(=O)C(C)=C(N2CC2)C1=O` showed an IC50 of 1.8 nM.

The compound `O=C1C(F)=C(N2CC2)C(=O)C(N2CC2)=C1F` showed an IC50 of 39 nM.

In the case of `OCC/N=C1C(O)=C(N2CC2)/C(=N\CCO)C(O)=C/1N1CC1`, half-maximal inhibition (IC50) required 158 nM.

In turn, `O=C1C=C(N2CC2)C(=O)C(Cl)=C1N1CC1` registered an IC50 of 5.3 nM.

Regarding `O=C1C=C(N2CC2)C(=O)C=C1N1CC1`, 8.3 nM corresponded to half-maximal inhibition (IC50).

Compound `O=C1C(c2ccccc2)=C(N2CC2)C(=O)C(c2ccccc2)=C1N1CC1` had a half-maximal inhibitory concentration (IC50) of 67 nM.

In turn, `CCOC(=O)NC1=C(N2CC2)C(=O)C(NC(=O)OCC)=C(N2CC2)C1=O` [DIAZIQUONE] displayed an IC50 of 63 nM.

`O=C1C=C(N2CC2)C(=O)C(N2CC2)=C1N1CC1` [TRIAZIQUONE] yielded an IC50 of 2.9 nM.
